Here are results for six compounds from ChEMBL document CHEMBL1811869, “Tigliane-type diterpenoid glycosides from Euphorbia fischeriana” (J Nat Prod, 2011).

Data set [1] concerns Human immunodeficiency virus 1. The experiment in a line: Antiviral activity against Human immunodeficiency virus 1 infected in human C8166 cells assessed as inhibition of virus-induced cytopathic effect. The data set is classed as functional, organism-based. As to conditions: Human immunodeficiency virus 1, C8166. The essentials: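 HIV-1 cytopathic-effect inhibition assay in C8166 cells, with EC50 derived. Zidovudine (AZT) run as the positive-control drug.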

Data set [2] can be described thus: Cytotoxicity against human C8166 cells by MTT assay. The data set is classed as cell-based. A digest of the protocol: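 C8166 cell viability read by MTT method, with CC50 derived.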
Data set [3] in a line: Therapeutic index, ratio of CC50 for C8166 cells to EC50 for Human immunodeficiency virus 1. Conditions: read-out: Ratio CC50/EC50. The data set is classed as cell-based.

`CC(=O)OCC1=C[C@H]2[C@@H]3C(C)(C)[C@]3(OC(C)=O)C[C@@H](C)[C@]2(O)[C@@H]2C=C(C)C(=O)[C@@]2(O)C1`: the EC50 in data set [1] turned out to be 0.3 nM. In data set [2], this compound displayed a CC50 of 110 nM. The selectivity ratio in data set [3] is more than 367.

Take `CC(=O)O[C@@]12C[C@@H](C)[C@@]3(O)[C@@H](C=C(CO[C@@H]4O[C@H](CO)[C@@H](O)[C@H](O)[C@H]4O)C[C@]4(O)C(=O)C(C)=C[C@@H]34)[C@@H]1C2(C)C` [FISCHEROSIDES A]: in data set [1], the EC50 worked out at 170 nM. In data set [2], this compound returned a CC50 of more than 360 nM. Further, in data set [3], the selectivity ratio was more than 2.12.

In the case of `CC(=O)O[C@@]12C[C@@H](C)[C@@]3(O)[C@@H](C=C(CO[C@@H]4O[C@H](COC(=O)c5cc(O)c(O)c(O)c5)[C@@H](O)[C@H](O)[C@H]4O)C[C@]4(O)C(=O)C(C)=C[C@@H]34)[C@@H]1C2(C)C` [FISCHEROSIDES B], the EC50 in data set [1] came to 70 nM. In data set [2], this compound displayed a CC50 of more than 280 nM. Further, the selectivity ratio in data set [3] is more than 4.

In the case of `CC(=O)O[C@@]12[C@H](O)[C@@H](C)[C@@]3(O)[C@@H](C=C(CO[C@@H]4O[C@H](CO)[C@@H](O)[C@H](O)[C@H]4O)C[C@]4(O)C(=O)C(C)=C[C@@H]34)[C@@H]1C2(C)C` [FISCHEROSIDES C], the EC50 in data set [1] amounted to 20 nM. For the same compound, the CC50 in data set [2] was more than 350 nM. In addition, the selectivity ratio in data set [3] was more than 17.5.

On to `CC(=O)O[C@@]12C[C@@H](C)[C@@]3(O)[C@@H](C=C(CO)C[C@]4(O)C(=O)C(C)=C[C@@H]34)[C@@H]1C2(C)C` [PROSTRATIN], for which the EC50 in data set [1] was 0.06 nM. For the same compound, the CC50 in data set [2] was more than 510 nM. In addition, the selectivity ratio in data set [3] was more than 8500.

On to `Cc1cn([C@H]2C[C@H](N=[N+]=[N-])[C@@H](CO)O2)c(=O)[nH]c1=O` [ZIDOVUDINE], for which half-maximal cytotoxicity in data set [2] (CC50) was put at 4070 nM. Also, the selectivity ratio in data set [3] came to 1.02e+06.
